# Article PMC5241585 (International Journal for Parasitology: Drugs and Drug …, 2016)
# Read-outs that look alike come from different tables or passages of the source. Marks after values point to notes of the source that are not given here.
# Tests used:
# [1] = system: P. falciparum 3D7; assay: P. falciparum 3D7 3H-hypoxanthine incorporation growth inhibition assay; assay type: cell-based; conditions: Plasmodium falciparum, 3D7, 48 h, read-out: P. falciparum 3D7 IC50
# [2] = system: P. knowlesi A1H.1; assay: P. knowlesi A1H.1 3H-hypoxanthine incorporation growth inhibition assay; assay type: cell-based; conditions: Plasmodium knowlesi, 48 h, read-out: P. knowlesi A1H.1 IC50
# [3] = system: Human Embryonic Kidney (HEK 293) cells; conditions: read-out: HEK 293 IC50; previously published; ref Engel et al., 2015; cited from earlier work
# [4] = system: free L. donovani promastigotes; assay: Resazurin reduction assay, L. donovani promastigotes; assay type: cell-based, Leishmania donovani; conditions: for inhibition at 20 µM: Leishmania donovani, read-out: inhibition of free L. donovani promastigotes
# [5] = system: human Neonatal Foreskin Fibroblast (NFF) cells; conditions: read-out: NFF IC50; previously published; ref Engel et al., 2015; cited from earlier work
# [6] = system: P. berghei QIMR; assay: In vivo anti-Plasmodium efficacy in infected BALB/c mice; conditions: for peripheral blood parasitemia compared to vehicle-only control mice: 25 mg/kg oral gavage twice daily for four days; for days after infection with significant reduction in parasitemia (P < 0.05): 25 mg/kg orally twice daily for four days
# In short: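 Female BALB/c mice, 6–8 weeks old, six per group, infected i.p. with […] P. berghei QIMR-infected erythrocytes from a passage mouse. Oral gavage of 25 mg/kg test compound in DMSO/PBS (100 μL) twice daily for four days, starting 2 h p.i. with 4 h between doses. Chloroquine 10 mg/kg oral twice daily for three days. Giemsa thin smears read daily from day 4 (>800 erythrocytes per mouse).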
# [7] = cited from earlier work
# [8] = Oral pharmacokinetics in humans; assay type: in vivo
# [9] = system: Plasmodium parasites; assay: Ratios derived from Table 1 IC50 values; assay type: cell-based
# [10] = Oral pharmacokinetics in mice; conditions: mice dosed orally with 50 mg/kg; ref Yeo et al., 2007
# [11] = system: S. mansoni adult worms; assay: Adult worm pair stability and egg laying in culture; assay type: cell-based, Schistosoma mansoni
# In short: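 S. mansoni adult worm pairs kept in culture with test compound at 10 μM. Pairing and egg laying expressed as mean % of DMSO control (set to 100%). Praziquantel (10 μM) served as control. Run in triplicate on two separate occasions.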
# [12] = female BALB/c nude mice, oral 50 mg/kg; ref Yeo et al., 2007; cited from earlier work
# [13] = humans, 15–80 mg oral panobinostat, ref Prince et al., 2009
# [14] = humans, 200–600 mg oral vorinostat, ref Kavanaugh et al., 2010
structure (smiles),measurement,setting,value
O=C(/C=C/c1cccc(S(=O)(=O)Nc2ccccc2)c1)NO [Belinostat],IC50,[1],170 nM
same,IC50,[2],190 nM
same,IC50,[3],1420 nM
same,inhibition at 20 µM,[4],20 to 35%
same,IC50,[5],2370 nM
CCN(CC)CCCC(C)Nc1ccnc2cc(Cl)ccc12 (stereo not drawn) [Chloroquine],peripheral blood parasitemia,"[6]; 10 mg/kg orally twice daily beginning 2 h p.i., data not shown",did not develop detectable peripheral blood parasitemia
same,IC50,[1],10 nM
same,IC50,[2],10 nM
same,IC50,[5],48900 nM
Cc1[nH]c2ccccc2c1CCNCc1ccc(/C=C/C(=O)NO)cc1 [Panobinostat],adverse effects in humans,"[7]; 20 mg oral dose, ref FARYDAK product sheet (Novartis)",adverse effects are commonly reported
same,AUC0−∞,[7]; [13],183–373 ng⋅h/mL
same,Cmax,[7]; [13],23 to 71 ng/mL
same,t1/2,[7]; [13],16–30 ^d h
same,mean Cmax,"[7]; humans, single oral dose 20 mg, ref European Medicines Agency, 2015",24.3 (±12) ng/mL
same,half-life in humans compared to mice,[8]; from Table 2 values,6–10 fold
same,oral bioavailability (F%) in humans compared to mice,[8]; from Table 2 values,approximately five
same,Cmax,"[8]; human, in vivo, po, 20 mg",~70 nM
same,peripheral blood parasitemia compared to vehicle-only control mice,[6],significant reduction
same,reduction in mean peripheral parasitemia compared to vehicle-only control,"[6]; 25 mg/kg oral gavage twice daily, days 4-10",2–3 fold
same,survival compared to vehicle control group,"[6]; 25 mg/kg oral gavage twice daily, p = 0.0013",significantly improved
same,days after infection with significant reduction in parasitemia (P < 0.05),[6],4 to 10 days
same,IC50,[1],4 nM
same,IC50,[2],9 nM
same,greater inhibitory potency against Plasmodium parasites in vitro than vorinostat,[9]; from Table 1 IC50 values,40–60 fold
same,IC50,[3],180 nM
same,half-life longer than vorinostat,[10],> 2 fold
same,inhibition at 20 µM,[4],20 to 35%
same,IC50,[5],70 nM
same,inhibition at 10 µM,"[11]; Schistosoma mansoni, read-out: inhibition of adult worm pairing",30 to 40%
same,inhibition at 10 µM,"[11]; Schistosoma mansoni, read-out: inhibition of egg production",~50%
C/C=C1\NC(=O)[C@H]2CSSCC/C=C/[C@H](CC(=O)N[C@H](C(C)C)C(=O)N2)OC(=O)[C@H](C(C)C)NC1=O [Romidepsin],IC50,[1],140 nM
same,IC50,[2],210 nM
same,selectivity for the parasite over NFF or HEK 293 cells,"[9]; P. knowlesi vs human cells, in abstract",not selective
same,IC50,[3],< 5 nM
same,inhibition of free L. donovani promastigotes,[4]; 20 μM,no growth inhibition
same,IC50,[5],1 nM
same,inhibition of adult worm pairing,[11]; 10 μM,completely inhibited
same,inhibition of egg production,[11]; 10 μM,completely inhibited
O=C(CCCCCCC(=O)Nc1ccccc1)NO [Vorinostat],AUC0−∞,[7]; [14],1698 ng⋅h/mL
same,Cmax,[7]; [14],658 ng/mL
same,peripheral blood parasitemia compared to vehicle-only control mice,[6],significant reduction
same,days after infection with significant reduction in parasitemia (P < 0.05),[6],4 to 7 days
same,AUC0−∞,[12],619 ng⋅h/mL
O=C(C1CCCCC1)N1CC(=O)N2CCc3ccccc3C2C1 (stereo not drawn) [praziquantel],effect on adult worms,[11]; 10 μM,induced the death of adult worms
same,viability at 10 µM,"[11]; Schistosoma mansoni, read-out: adult worm viability",10%
